Experimental data of several laboratories.
Each line is one published result; the experiments were not run side by side.
Target: Serine/threonine-protein kinase Sgk3 (SGK3, Homo sapiens, UniProt Q96BR1)
One construct used (Q96BR1 1-496): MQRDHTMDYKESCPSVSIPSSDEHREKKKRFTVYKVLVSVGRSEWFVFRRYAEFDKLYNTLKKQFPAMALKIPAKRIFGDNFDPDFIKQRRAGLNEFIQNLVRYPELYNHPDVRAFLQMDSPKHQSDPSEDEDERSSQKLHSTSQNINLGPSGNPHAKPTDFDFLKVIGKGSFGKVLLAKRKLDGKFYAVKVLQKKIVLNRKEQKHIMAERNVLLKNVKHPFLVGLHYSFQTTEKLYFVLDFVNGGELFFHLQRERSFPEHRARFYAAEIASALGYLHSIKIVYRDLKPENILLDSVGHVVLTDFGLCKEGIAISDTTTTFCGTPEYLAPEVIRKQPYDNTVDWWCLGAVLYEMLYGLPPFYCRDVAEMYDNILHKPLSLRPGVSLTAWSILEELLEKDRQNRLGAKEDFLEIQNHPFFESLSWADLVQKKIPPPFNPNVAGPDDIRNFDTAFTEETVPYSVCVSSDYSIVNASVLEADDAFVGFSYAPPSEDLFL

SMILES	read-out	action	technique	tested at	measurement	value
Cn1cc(-c2cc(F)cc(N3CCn4c(cc5c4CCCC5)C3=O)c2CO)cc(Nc2ccc(N3CCN(C4COC4)CC3)cn2)c1=O	enzyme activity	inhibitor	–	0.1 µM	inhibition	14%
Cc1nn(C)cc1-c1nc2c(N3CCN(Cc4ccc(Cl)cc4)CC3)c(Cl)cnc2[nH]1	binding	–	competition with immobilised ligand	1 µM	remaining binding	100%
Nc1ncc(-c2nc(N3CCOCC3)nc(N3CCOCC3)n2)c(C(F)F)n1	binding	–	competition with immobilised ligand	10 µM	remaining binding	44%
CC(C)(C)c1cc(C=C(C#N)C#N)cc(Br)c1O	enzyme activity	inhibitor	–	0.5 µM	remaining activity	97.7%
Cn1cc(-c2cccc(N3CCc4c(sc5c4CC(C)(C)C5)C3=O)c2CO)cc(Nc2ccncn2)c1=O	enzyme activity	inhibitor	–	1 µM	inhibition	5%
O=c1[nH]c2ccccc2n1C1CCN(Cc2ccc(-c3[nH]c4cc5ncnc5cc4nc3-c3ccccc3)cc2)CC1	cell-free assay	–	–	0.5 µM	remaining signal	108%
COc1cc(Nc2ncc(F)c(Nc3ccc4c(n3)NC(=O)C(C)(C)O4)n2)cc(OC)c1OC	binding	–	–	10 µM	inhibition	52%
Cn1cncc1[C@](O)(COc1ccc(C#N)cc1-c1ccc(OC(F)(F)F)cc1)c1ccc(C#N)cc1	cell-free assay	–	competition with immobilised ligand	1 µM	remaining binding	100%
COc1ncccc1-c1cnn2ccc(N3CCN(C(=O)OC(C)C)CC3)nc12	binding	–	competition with immobilised ligand	1 µM	remaining binding	100%
